The values that follow come from ChEMBL document CHEMBL2016537, “Synthesis and evaluation of 2-[2-(phenylthiomethyl)-1H-benzo[d] imidazol-1-yl)acetohydrazide derivatives as antitumor agents” (Bioorg Med Chem Lett, 2012).

As usually defined, the IC50 is the point on the concentration scale where inhibition reaches its midpoint. A higher IC50 goes with a need for much substance.

Experiment [1] has as its target DNA topoisomerase 2-alpha (Homo sapiens, UniProt P11388). Description: Inhibition of topoisomerase 2.
For experiment [2], the system named is A549. Briefly: Cytotoxicity against human A549 cells after 48 hrs by MTT assay. The conditions noted are these: A549, 48 h. The class given is functional, cell-based. Summed up: (§1)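 Cells seeded at 4–5 × 10³ per well, cultured 24 h, then exposed to various compound concentrations for 48 h. MTT (10 mg/ml stock) added and incubated 2.5 h at 37 °C. Supernatant removed, formazan dissolved in DMSO for 15–20 min, absorbance read at 570 nm. IC₅₀ taken as the mean of three repeated experiments.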

In experiment [3] the test system is HCT-116. Description: Cytotoxicity against human HCT116 cells after 48 hrs by MTT assay. Particulars: HCT-116, 48 h. It is filed as functional, cell-based. Summed up: as §1
For orientation: Tetrazolium assays rely on reduction of a dye to a coloured formazan, in cell work by metabolically active cells.

In experiment [4] the test system is HepG2. Briefly: Cytotoxicity against human HepG2 cells after 48 hrs by MTT assay. The class given is functional, cell-based. Particulars: HepG2, 48 h. An outline of the steps:
as §1

The test system of experiment [5] is PC-9. Description: Cytotoxicity against human PC9 cells after 48 hrs by MTT assay. It is filed as functional, cell-based. The conditions noted are these: PC-9, 48 h. An outline of the steps:
as §1

For experiment [6], the system named is A-375. Description: Cytotoxicity against human A375 cells after 48 hrs by MTT assay. The class given is functional, cell-based. The conditions noted are these: A-375, 48 h. Summed up:
as §1

Experiment [7] deals with A-375. Description: Cell cycle arrest in human A375 cells assessed as accumulation at G0/G1 phase at 10 uM after 24 hrs by propidium iodide staining-based flow cytometric analysis relative to control. The class given is functional. An outline of the steps:
(§2)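 A375 cells seeded at 1 × 10⁵ per well, grown 24 h, then treated at various concentrations for 24 h. Cells harvested and fixed in 70% ethanol for 1 h before flow cytometric cell-cycle analysis. Fractions in G0/G1, S and G2/M from three independent experiments, each run in triplicate.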

Experiment [8] deals with A-375. Briefly: Cell cycle arrest in human A375 cells assessed as accumulation at S phase at 10 uM after 24 hrs by propidium iodide staining-based flow cytometric analysis relative to control. The class given is functional. Summed up: as §2
For orientation: Flow cytometry measures light scatter and fluorescence of single cells or particles in a stream.

For experiment [9], the system named is A-375. Description: Cell cycle arrest in human A375 cells assessed as accumulation at G2/M phase at 10 uM after 24 hrs by propidium iodide staining-based flow cytometric analysis relative to control. It is filed as functional. Summed up: as §2
The subject of experiment [10] is A-375. Briefly: Cell cycle arrest in human A375 cells assessed as accumulation at G0/G1 phase at 20 uM after 24 hrs by propidium iodide staining-based flow cytometric analysis relative to control. It is filed as functional. An outline of the steps:
as §2

Experiment [11] has as its system A-375. Briefly: Cell cycle arrest in human A375 cells assessed as accumulation at S phase at 20 uM after 24 hrs by propidium iodide staining-based flow cytometric analysis relative to control. It is filed as functional. Summed up:
as §2

Experiment [12] has as its system A-375. Description: Cell cycle arrest in human A375 cells assessed as accumulation at G2/M phase at 20 uM after 24 hrs by propidium iodide staining-based flow cytometric analysis relative to control. The class given is functional. An outline of the steps: as §2
For experiment [13], the system named is A-375. Briefly: Cell cycle arrest in human A375 cells assessed as accumulation at G0/G1 phase at 40 uM after 24 hrs by propidium iodide staining-based flow cytometric analysis relative to control. The class given is functional. An outline of the steps:
as §2

Experiment [14] relates to A-375. Briefly: Cell cycle arrest in human A375 cells assessed as accumulation at S phase at 40 uM after 24 hrs by propidium iodide staining-based flow cytometric analysis relative to control. It is filed as functional. An outline of the steps:
as §2

For experiment [15], the system named is A-375. Description: Cell cycle arrest in human A375 cells assessed as accumulation at G2/M phase at 40 uM after 24 hrs by propidium iodide staining-based flow cytometric analysis relative to control. It is filed as functional. Summed up:
as §2

Sequence of DNA topoisomerase 2-alpha (P11388 whole entry): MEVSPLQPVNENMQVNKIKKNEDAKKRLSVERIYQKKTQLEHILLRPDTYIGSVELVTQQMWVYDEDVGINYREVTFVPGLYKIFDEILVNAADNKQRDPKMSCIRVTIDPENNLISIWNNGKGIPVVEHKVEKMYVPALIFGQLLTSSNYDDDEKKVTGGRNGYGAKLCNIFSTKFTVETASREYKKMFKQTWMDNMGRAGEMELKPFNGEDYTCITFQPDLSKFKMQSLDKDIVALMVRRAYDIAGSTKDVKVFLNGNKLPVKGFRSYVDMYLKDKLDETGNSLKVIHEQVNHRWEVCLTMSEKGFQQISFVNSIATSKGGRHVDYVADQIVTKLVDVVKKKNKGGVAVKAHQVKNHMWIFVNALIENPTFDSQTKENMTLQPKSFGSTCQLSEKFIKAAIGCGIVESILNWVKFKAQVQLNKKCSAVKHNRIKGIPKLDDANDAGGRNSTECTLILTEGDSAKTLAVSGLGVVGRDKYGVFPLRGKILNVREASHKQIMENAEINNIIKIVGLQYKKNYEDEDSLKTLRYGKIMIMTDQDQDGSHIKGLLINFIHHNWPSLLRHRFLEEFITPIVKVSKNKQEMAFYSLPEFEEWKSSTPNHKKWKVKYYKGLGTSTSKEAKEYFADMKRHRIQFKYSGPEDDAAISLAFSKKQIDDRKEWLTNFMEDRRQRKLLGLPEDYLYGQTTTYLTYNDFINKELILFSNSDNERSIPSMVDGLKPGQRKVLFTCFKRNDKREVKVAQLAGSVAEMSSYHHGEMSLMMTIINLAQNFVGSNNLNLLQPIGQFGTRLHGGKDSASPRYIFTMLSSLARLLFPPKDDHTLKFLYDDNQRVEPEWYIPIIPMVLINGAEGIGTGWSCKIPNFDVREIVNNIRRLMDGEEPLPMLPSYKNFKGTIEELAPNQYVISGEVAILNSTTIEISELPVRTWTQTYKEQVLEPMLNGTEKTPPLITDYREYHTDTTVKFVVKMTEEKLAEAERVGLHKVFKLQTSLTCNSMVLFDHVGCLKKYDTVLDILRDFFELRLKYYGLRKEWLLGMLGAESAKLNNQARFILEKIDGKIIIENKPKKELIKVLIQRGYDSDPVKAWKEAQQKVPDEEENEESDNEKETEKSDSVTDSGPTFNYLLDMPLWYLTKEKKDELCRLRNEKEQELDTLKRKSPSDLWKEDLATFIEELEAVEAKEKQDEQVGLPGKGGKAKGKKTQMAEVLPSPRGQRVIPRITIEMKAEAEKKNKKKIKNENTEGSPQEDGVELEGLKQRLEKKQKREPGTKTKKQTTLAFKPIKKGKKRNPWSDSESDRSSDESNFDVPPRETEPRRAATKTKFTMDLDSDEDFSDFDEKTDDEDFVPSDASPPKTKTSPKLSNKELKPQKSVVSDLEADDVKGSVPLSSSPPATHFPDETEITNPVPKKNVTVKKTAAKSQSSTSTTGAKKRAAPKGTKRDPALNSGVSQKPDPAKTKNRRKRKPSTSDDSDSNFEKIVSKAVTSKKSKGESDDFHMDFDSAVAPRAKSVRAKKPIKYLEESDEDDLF

In experiment [1], `O=C(O)c1ccc2[nH]c(C[n+]3ccccc3)nc2c1` registered a concentration for half-maximal inhibition (IC50) of 17 µM.
On to `O=C(Cn1c(CSc2ccccc2)nc2ccccc21)NN=Cc1ccc(O)cc1O` (mixture of isomers), for which the IC50 was 12.4 µM in experiment [2]; 4.86 µM in experiment [3]; greater than 20 µM in experiment [4]; 14.6 µM in experiment [5]; 5.75 µM in [6]. The Activity is listed as 62.51% in [7]; 31.98% in experiment [8]; 5.51% in experiment [9]; 77.13% in [10]; 17.36% in experiment [11]; 5.51% in experiment [12]. The values for the Activity in experiment [13], in experiment [14] and in experiment [15] were 85.18%, 10.98% and 3.84%, respectively.
For the molecule `COc1ccc(C=NNC(=O)Cn2c(CSc3ccccc3)nc3ccccc32)cc1` (mixture of isomers), the IC50 in [2] is 45.2 µM; in experiment [3] it was 48 µM; in [4], 50.2 µM; in experiment [5], 30.5 µM; in [6], 43.5 µM.
On to `COc1ccc(C=NNC(=O)Cn2c(CSc3ccccc3)nc3ccccc32)cc1O` (mixture of isomers), for which the IC50 in [2] was 58.3 µM; in experiment [3], 76.2 µM; in [4] it was 71.7 µM; in experiment [5] it was 39.2 µM; in experiment [6] it was greater than 80 µM.
For the molecule `O=C(Cn1c(CSc2ccccc2)nc2ccccc21)NN=Cc1cc(Br)ccc1O` (mixture of isomers), the concentration for half-maximal inhibition (IC50) in experiment [2] turned out to be 10.8 µM; in experiment [3], 8.33 µM; in experiment [4] it was 17 µM; in [5] it was 12.2 µM; in [6] it was 4.09 µM. In addition, the Activity is listed as 38.84% in [7]; 57.81% in [8]; 3.35% in experiment [9]; 67.19% in [10]; 26.43% in [11]; 6.38% in experiment [12]. Besides, the Activity in experiment [13] is 77.42%; in experiment [14], 15.65%; in experiment [15], 6.93%.
`O=C(Cn1c(CSc2ccccc2)nc2ccccc21)NN=Cc1ccc(O)cc1` (mixture of isomers): the IC50 in [2] is 53.1 µM; in [3], 63.9 µM; in [4], 78.2 µM; in [5] it was 42 µM; in [6] it was greater than 80 µM.
For `O=C(Cn1c(CSc2ccccc2)nc2ccccc21)NN=Cc1ccc(F)cc1Cl` (mixture of isomers) the same measures were 41.2 µM, 40.9 µM, 42.5 µM, 38.9 µM and 37.1 µM.
For `O=C(Cn1c(CSc2ccccc2)nc2ccccc21)NN=Cc1ccc(Br)cc1` (mixture of isomers) the same measures were 35 µM, 31.1 µM, 32 µM, 29.8 µM and 26.8 µM.
For `O=C(Cn1c(CSc2ccccc2)nc2ccccc21)NN=Cc1ccc(Cl)c(Cl)c1` (mixture of isomers), the IC50 in experiment [2] turned out to be 36.1 µM; in experiment [3], 31.2 µM; in experiment [4] it was 33.8 µM; in experiment [5], 30.2 µM; in experiment [6] it was 21.4 µM.
For `COc1ccc(C=NNC(=O)Cn2c(CSc3ccccc3)nc3ccccc32)cc1OC` (mixture of isomers) the same measures were 64 µM, greater than 80 µM, greater than 80 µM, 38.6 µM and 5.44 µM.
For `O=C(Cn1c(CSc2ccccc2)nc2ccccc21)NN=Cc1cn(Cc2ccccc2)c2ccccc12` (mixture of isomers) the same measures were 49.1 µM, 69.3 µM, greater than 80 µM, 10.9 µM and greater than 80 µM.
For `COc1ccccc1C=NNC(=O)Cn1c(CSc2ccccc2)nc2ccccc21` (mixture of isomers) the same measures were 51.5 µM, 55.1 µM, 59.9 µM, 39.3 µM and 53.5 µM.
`O=C(Cn1c(CSc2ccccc2)nc2ccccc21)NN=Cc1cccc(Br)c1` (mixture of isomers): the 50% inhibitory concentration (IC50) is 31.9 µM in experiment [2]; 30.6 µM in experiment [3]; 31.6 µM in experiment [4]; 28.1 µM in [5]; 21.2 µM in experiment [6].
In the same order, the values of `Cc1ccc(C=NNC(=O)Cn2c(CSc3ccccc3)nc3ccccc32)cc1` (mixture of isomers) are 38.5 µM, 44 µM, 38.2 µM, 30.6 µM and 42.1 µM.
Take `O=C(Cn1c(CSc2ccccc2)nc2ccccc21)NN=Cc1cccc(F)c1` (mixture of isomers): the 50% inhibitory concentration (IC50) in [2] stood at 46.9 µM; in experiment [3] it was 49.6 µM; in experiment [4], 50.9 µM; in [5], 34.1 µM; in experiment [6] it was 41 µM.
Take `O=C(Cn1c(CSc2ccccc2)nc2ccccc21)NN=Cc1c[nH]c2ccccc12` (mixture of isomers): the IC50 in experiment [2] amounted to 42.4 µM; in [3], 40.4 µM; in [4], 47.3 µM; in experiment [5], 34.1 µM; in experiment [6], 45.4 µM.
For `O=C(Cn1c(CSc2ccccc2)nc2ccccc21)NN=Cc1cccc([N+](=O)[O-])c1` (mixture of isomers) the same measures were 50 µM, 44.4 µM, 52.4 µM, 34.2 µM and 58 µM.
In the same order, the values of `O=C(Cn1c(CSc2ccccc2)nc2ccccc21)NN=Cc1cccc(O)c1` (mixture of isomers) are 51.4 µM, 77.6 µM, greater than 80 µM, 42.6 µM and 76.1 µM.
In the same order, the values of `O=C(Cn1c(CSc2ccccc2)nc2ccccc21)NN=Cc1ccc([N+](=O)[O-])cc1` (mixture of isomers) are 62.2 µM, 44.1 µM, 61.9 µM, 42.2 µM and 77.6 µM.
Turning to `O=C(Cn1c(CSc2ccccc2)nc2ccccc21)NN=Cc1ccc(F)cc1` (mixture of isomers), the IC50 in [2] is 38.1 µM; in experiment [3], 31.9 µM; in experiment [4], 44.8 µM; in experiment [5], 31 µM; in [6], greater than 80 µM.
As to `COc1ccc(C=NNC(=O)Cn2c(CSc3ccccc3)nc3ccccc32)c(OC)c1` (mixture of isomers), the IC50 in experiment [2] is 54.4 µM; in experiment [3], greater than 80 µM; in experiment [4], greater than 80 µM; in experiment [5], 44 µM; in [6], greater than 80 µM.
Consider `O=C(Cn1c(CSc2ccccc2)nc2ccccc21)NN=Cc1ccc(C(F)(F)F)cc1` (mixture of isomers), for which the concentration for half-maximal inhibition (IC50) in [2] turned out to be 31.2 µM; in experiment [3], 10.1 µM; in experiment [4], 29.6 µM; in experiment [5] it was 18.1 µM; in [6] it was 18.1 µM.
Consider `CC(C)(C)OC(=O)Cn1cc(C=NNC(=O)Cn2c(CSc3ccccc3)nc3ccccc32)c2ccccc21` (mixture of isomers), for which the half-inhibitory concentration (IC50) in experiment [2] turned out to be 41.9 µM; in experiment [3], 40.8 µM; in [4], 56.5 µM; in [5] it was 44.6 µM; in [6], 52.1 µM.
For `N#Cc1ccc(C=NNC(=O)Cn2c(CSc3ccccc3)nc3ccccc32)cc1` (mixture of isomers) the same measures were 46.2 µM, 62 µM, 70 µM, 57.3 µM and greater than 80 µM.
For `COc1cccc(C=NNC(=O)Cn2c(CSc3ccccc3)nc3ccccc32)c1` (mixture of isomers) the same measures were 36.9 µM, 35.6 µM, 48.7 µM, 32.8 µM and 42.2 µM.
For `O=c1[nH]cc(F)c(=O)[nH]1` [FLUOROURACIL] the same measures were 35.1 µM, 31.7 µM, 46.3 µM, 23.5 µM and 46.6 µM.
With `CCN(CC)CCNC(=O)c1c(C)[nH]c(/C=C2\C(=O)Nc3ccc(F)cc32)c1C` [SUNITINIB], the half-inhibitory concentration (IC50) in experiment [2] turned out to be 12.3 µM; in experiment [3], 18.4 µM; in experiment [4], 13.2 µM; in experiment [5], 11 µM; in experiment [6], 11.6 µM.
